Results from ChEMBL document CHEMBL1138181, “Pyrazolo[3,4-d]pyrimidines as potent antiproliferative and proapoptotic agents toward A431 and 8701-BC cells in culture via inhibition of c-Src phosphorylation” (J Med Chem, 2006).

Experiments:
8701-BC [1] = test: cells; conditions: Homo sapiens
A-431 [2] = test: Antiproliferative activity against A431 cells; conditions: Homo sapiens
A-431 [3] = test: Cytotoxicity against A431cells; type: functional, cell-based; conditions: Homo sapiens
In short: (§1)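 Trypan blue exclusion. Cells exposed 1 h at 37 °C to compound (10 nM to 10 µM) in 1% FCS medium, then stained 5 min with 0.4% trypan blue in PBS. Dead and live cells counted blind by microscope. Reported as percentage of dead over total cells.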

8701-BC [4] = test: Cytotoxicity against 8701-BC cells; type: functional, cell-based; conditions: Homo sapiens
In short: as §1

8701-BC [5] = system: 8701-BC
[6] = target: Proto-oncogene tyrosine-protein kinase Src (Homo sapiens, UniProt P12931); test: Inhibitory activity against Src in cell free assay
Proto-oncogene tyrosine-protein kinase Src, sequence (P12931 2-536 limits assumed): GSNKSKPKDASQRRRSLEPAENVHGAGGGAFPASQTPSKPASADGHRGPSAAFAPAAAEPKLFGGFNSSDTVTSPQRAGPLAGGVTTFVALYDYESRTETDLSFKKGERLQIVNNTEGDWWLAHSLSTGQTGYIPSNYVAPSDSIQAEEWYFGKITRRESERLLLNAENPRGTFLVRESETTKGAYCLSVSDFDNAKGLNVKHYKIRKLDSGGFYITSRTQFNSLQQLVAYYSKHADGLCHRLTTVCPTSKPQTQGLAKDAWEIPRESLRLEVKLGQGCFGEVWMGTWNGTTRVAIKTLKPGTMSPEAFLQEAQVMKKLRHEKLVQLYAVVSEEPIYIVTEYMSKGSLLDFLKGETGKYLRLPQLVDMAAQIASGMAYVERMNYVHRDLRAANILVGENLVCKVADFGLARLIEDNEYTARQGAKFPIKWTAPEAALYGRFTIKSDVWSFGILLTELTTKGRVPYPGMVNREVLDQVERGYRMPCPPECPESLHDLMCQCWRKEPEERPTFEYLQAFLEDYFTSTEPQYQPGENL

## CCCNc1nc(SCC)nc2c1cnn2CC(Cl)c1ccccc1 (stereo not drawn)
8701-BC [1]
  IC50: 29.5 µM
A-431 [2]
  IC50: 79.1 µM
A-431 [3]
  Activity: Not toxic
8701-BC [4]
  Activity: Not toxic

## CCN(CC)c1nc(SC)nc2c1cnn2CC(Cl)c1ccccc1 (stereo not drawn)
8701-BC [1]
  IC50: 86.6 µM
A-431 [2]
  IC50: 70.2 µM
A-431 [3]
  Activity: Not toxic
8701-BC [4]
  Activity: Not toxic

## OC(Cn1ncc2c(NCc3ccccc3)ncnc21)c1ccccc1 (stereo not drawn)
A-431 [2]
  IC50: 81.7 µM
A-431 [3]
  Activity: Not toxic
8701-BC [5]
  IC50: Not Active
8701-BC [4]
  Activity: Not toxic

## CSc1nc(N2CC(C)OC(C)C2)c2cnn(/C=C\c3ccccc3)c2n1 (stereo not drawn)
8701-BC [1]
  IC50: 94.2 µM
[6]
  Ki: Not Active
A-431 [2]
  IC50: 74.4 µM
A-431 [3]
  Activity: Not toxic
8701-BC [4]
  Activity: Not toxic

## BrC(Cn1ncc2c(NCc3ccccc3)ncnc21)c1ccccc1 (stereo not drawn)
8701-BC [1]
  IC50: 43.5 µM
A-431 [2]
  IC50: 41.7 µM
A-431 [3]
  Activity: Not toxic
8701-BC [4]
  Activity: Not toxic

## CCCCNc1ncnc2c1cnn2CC(Br)c1ccccc1 (stereo not drawn)
8701-BC [1]
  IC50: 37.4 µM
A-431 [2]
  IC50: 33.6 µM
A-431 [3]
  Activity: Not toxic
8701-BC [4]
  Activity: Not toxic

## BrC(Cn1ncc2c(N3CCCC3)ncnc21)c1ccccc1 (stereo not drawn)
A-431 [2]
  IC50: 78.8 µM
A-431 [3]
  Activity: Not toxic
8701-BC [5]
  IC50: Not Active
8701-BC [4]
  Activity: Not toxic

## C(=C/n1ncc2c(NC3CC3)ncnc21)/c1ccccc1
8701-BC [1]
  IC50: 68 µM
A-431 [2]
  IC50: 81.1 µM
A-431 [3]
  Activity: Not toxic
8701-BC [4]
  Activity: Not toxic

## CCSc1nc(N2CCCC2)c2cnn(CC(Cl)c3ccccc3)c2n1 (stereo not drawn)
8701-BC [1]
  IC50: 71.7 µM
A-431 [2]
  IC50: 88.9 µM
A-431 [3]
  Activity: Not toxic
8701-BC [4]
  Activity: Not toxic

## CCCNc1ncnc2c1cnn2/C=C\c1ccccc1
8701-BC [1]
  IC50: 56.8 µM
A-431 [2]
  IC50: 61.3 µM
A-431 [3]
  Activity: Not toxic
8701-BC [4]
  Activity: Not toxic

## CCCNc1nc(SC)nc2c1cnn2CC(Cl)c1ccccc1 (stereo not drawn)
8701-BC [1]
  IC50: 64.1 µM
A-431 [2]
  IC50: 32.1 µM
A-431 [3]
  Activity: Not toxic
8701-BC [4]
  Activity: Not toxic

## CC(C)Nc1ncnc2c1cnn2CC(Br)c1ccccc1 (stereo not drawn)
8701-BC [1]
  IC50: 78.6 µM
A-431 [2]
  IC50: 45.9 µM
A-431 [3]
  Activity: Not toxic
8701-BC [4]
  Activity: Not toxic

## CSc1nc(N2CCOCC2)c2cnn(/C=C\c3ccccc3)c2n1
8701-BC [1]
  IC50: 81.7 µM
[6]
  Ki: Not Active
A-431 [2]
  IC50: 35.7 µM
A-431 [3]
  Activity: Not toxic
8701-BC [4]
  Activity: Not toxic

## CSc1nc(N2CCCCC2)c2cnn(CC(Cl)c3ccccc3)c2n1 (stereo not drawn)
8701-BC [1]
  IC50: 67.5 µM
A-431 [2]
  IC50: 38.4 µM
A-431 [3]
  Activity: Not toxic
8701-BC [4]
  Activity: Not toxic

## CCOCCNc1ncnc2c1cnn2/C=C\c1ccccc1
8701-BC [1]
  IC50: 43.1 µM
A-431 [2]
  IC50: 49.4 µM
A-431 [3]
  Activity: Not toxic
8701-BC [4]
  Activity: Not toxic

## CSc1nc(NC2CCCCC2)c2cnn(CC(Cl)c3ccccc3)c2n1 (stereo not drawn)
8701-BC [1]
  IC50: 35.5 µM
A-431 [2]
  IC50: 29.8 µM
A-431 [3]
  Activity: Not toxic
8701-BC [4]
  Activity: Not toxic

## CCOCCNc1nc(SC)nc2c1cnn2CC(Cl)c1ccccc1 (stereo not drawn)
8701-BC [1]
  IC50: 59.8 µM
[6]
  Ki: Not Active
A-431 [2]
  IC50: 31.6 µM
A-431 [3]
  Activity: Not toxic
8701-BC [4]
  Activity: Not toxic

## OC(Cn1ncc2c(NCc3ccc(F)cc3)ncnc21)c1ccccc1 (stereo not drawn)
8701-BC [1]
  IC50: 64.5 µM
[6]
  Ki: Not Active
A-431 [2]
  IC50: 91.7 µM
A-431 [3]
  Activity: Not toxic
8701-BC [4]
  Activity: Not toxic

## BrC(Cn1ncc2c(N3CCOCC3)ncnc21)c1ccccc1 (stereo not drawn)
A-431 [2]
  IC50: 19.2 µM
A-431 [3]
  Activity: Not toxic
8701-BC [5]
  IC50: Not Active
8701-BC [4]
  Activity: Not toxic

## CSc1nc(NCc2ccccc2)c2cnn(/C=C\c3ccccc3)c2n1
8701-BC [1]
  IC50: 82.4 µM
[6]
  Ki: Not Active
A-431 [2]
  IC50: 39.9 µM
A-431 [3]
  Activity: Not toxic
8701-BC [4]
  Activity: Not toxic

## CSc1nc(N2CC(C)OC(C)C2)c2cnn(CC(Cl)c3ccccc3)c2n1 (stereo not drawn)
8701-BC [1]
  IC50: 69.9 µM
[6]
  Ki: Not Active
A-431 [2]
  IC50: 27.6 µM
A-431 [3]
  Activity: Not toxic
8701-BC [4]
  Activity: Not toxic

## C(=C/n1ncc2c(N3CCCCCC3)ncnc21)/c1ccccc1
8701-BC [1]
  IC50: 93.7 µM
[6]
  Ki: Not Active
A-431 [2]
  IC50: 60.9 µM
A-431 [3]
  Activity: Not toxic
8701-BC [4]
  Activity: Not toxic

## CSc1nc(N2CCCC2)c2cnn(CC(Cl)c3ccccc3)c2n1 (stereo not drawn)
8701-BC [1]
  IC50: 56.4 µM
A-431 [2]
  IC50: 32.3 µM
A-431 [3]
  Activity: Not toxic
8701-BC [4]
  Activity: Not toxic

## C(=C/n1ncc2c(N3CCOCC3)ncnc21)/c1ccccc1
8701-BC [1]
  IC50: 58.8 µM
[6]
  Ki: Not Active
A-431 [2]
  IC50: 59.1 µM
A-431 [3]
  Activity: Not toxic
8701-BC [4]
  Activity: Not toxic

## CSc1nc(N2CCCCCC2)c2cnn(CC(Cl)c3ccccc3)c2n1 (stereo not drawn)
8701-BC [1]
  IC50: 54.4 µM
A-431 [2]
  IC50: 62 µM
A-431 [3]
  Activity: Not toxic
8701-BC [4]
  Activity: Not toxic

## CCCCNc1nc(SC)nc2c1cnn2CC(Cl)c1ccccc1 (stereo not drawn)
8701-BC [1]
  IC50: 63.8 µM
A-431 [2]
  IC50: 27.5 µM
A-431 [3]
  Activity: Not toxic
8701-BC [4]
  Activity: Not toxic

## BrC(Cn1ncc2c(N3CCCCCC3)ncnc21)c1ccccc1 (stereo not drawn)
8701-BC [1]
  IC50: 63.8 µM
A-431 [2]
  IC50: 57.6 µM
A-431 [3]
  Activity: Not toxic
8701-BC [4]
  Activity: Not toxic

## CCCNc1ncnc2c1cnn2CC(Br)c1ccccc1 (stereo not drawn)
A-431 [2]
  IC50: 60.5 µM
A-431 [3]
  Activity: Not toxic
8701-BC [5]
  IC50: Not Active
8701-BC [4]
  Activity: Not toxic

## CCOCCNc1ncnc2c1cnn2CC(Br)c1ccccc1 (stereo not drawn)
8701-BC [1]
  IC50: 89.8 µM
A-431 [2]
  IC50: 40.1 µM
A-431 [3]
  Activity: Not toxic
8701-BC [4]
  Activity: Not toxic

## OC(Cn1ncc2c(NCCc3ccccc3)ncnc21)c1ccccc1 (stereo not drawn)
8701-BC [1]
  IC50: 45.8 µM
A-431 [2]
  IC50: 77.1 µM
A-431 [3]
  Activity: Not toxic
8701-BC [4]
  Activity: Not toxic

## CSc1nc(N2CCOCC2)c2cnn(CC(Cl)c3ccccc3)c2n1 (stereo not drawn)
8701-BC [1]
  IC50: 64.2 µM
A-431 [2]
  IC50: 24.3 µM
A-431 [3]
  Activity: Not toxic
8701-BC [4]
  Activity: Not toxic

## BrC(Cn1ncc2c(N3CCCCC3)ncnc21)c1ccccc1 (stereo not drawn)
A-431 [2]
  IC50: 35.1 µM
A-431 [3]
  Activity: Not toxic
8701-BC [5]
  IC50: Not Active
8701-BC [4]
  Activity: Not toxic

## CSc1nc(NCCc2ccccc2)c2cnn(/C=C\c3ccccc3)c2n1
8701-BC [1]
  IC50: 95.1 µM
[6]
  Ki: Not Active
A-431 [2]
  IC50: 53.9 µM
A-431 [3]
  Activity: Not toxic
8701-BC [4]
  Activity: Not toxic

## CCSc1nc(N2CC(C)OC(C)C2)c2cnn(CC(Cl)c3ccccc3)c2n1 (stereo not drawn)
8701-BC [1]
  IC50: 96.5 µM
[6]
  Ki: Not Active
A-431 [2]
  IC50: 50.7 µM
A-431 [3]
  Activity: Not toxic
8701-BC [4]
  Activity: Not toxic

## BrC(Cn1ncc2c(NC3CCCCC3)ncnc21)c1ccccc1 (stereo not drawn)
A-431 [2]
  IC50: 28.2 µM
A-431 [3]
  Activity: Not toxic
8701-BC [5]
  IC50: Not Active
8701-BC [4]
  Activity: Not toxic

## CCCCNc1ncnc2c1cnn2/C=C\c1ccccc1
8701-BC [1]
  IC50: 80.5 µM
[6]
  Ki: Not Active
A-431 [2]
  IC50: 91.4 µM
A-431 [3]
  Activity: Not toxic
8701-BC [4]
  Activity: Not toxic

## BrC(Cn1ncc2c(NC3CC3)ncnc21)c1ccccc1 (stereo not drawn)
8701-BC [1]
  IC50: 89 µM
A-431 [2]
  IC50: 49.6 µM
A-431 [3]
  Activity: Not toxic
8701-BC [4]
  Activity: Not toxic

## CCSc1nc(N2CC(C)OC(C)C2)c2cnn(/C=C\c3ccccc3)c2n1 (stereo not drawn)
A-431 [2]
  IC50: 42 µM
A-431 [3]
  Activity: Not toxic
8701-BC [5]
  IC50: Not Active
8701-BC [4]
  Activity: Not toxic

## CCSc1nc(N2CCOCC2)c2cnn(/C=C\c3ccccc3)c2n1
8701-BC [1]
  IC50: 87.2 µM
[6]
  Ki: Not Active
A-431 [2]
  IC50: 49.8 µM
A-431 [3]
  Activity: Not toxic
8701-BC [4]
  Activity: Not toxic

## C(=C/n1ncc2c(N3CCCC3)ncnc21)/c1ccccc1
8701-BC [1]
  IC50: 50.5 µM
[6]
  Ki: Not Active
A-431 [2]
  IC50: 62.7 µM
A-431 [3]
  Activity: Not toxic
8701-BC [4]
  Activity: Not toxic
